Reference: publication PMC6542364 (Journal of the American Chemical Society, 2019)

Test system: HS-5 cells
Test: 3D cell spheroid formation from a 2D cell sheet
Type: cell-based
Settings: co-incubation with pD1-B 200 μM, biotin e.g. 500 μM, 24 h
Method in brief: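 HS-5 fibroblast monolayers were kept in culture medium with the test compound at 200 μM for 24 h, with medium alone as control. In the competition arm, free biotin at 500 μM was co-incubated with the test compound. Cell clustering and spheroid formation were recorded by optical imaging.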

For O=C(O)CCCC[C@@H]1SC[C@@H]2NC(=O)N[C@@H]21 [biotin], the “effect of competing biotin on pD1-B-induced cell spheroid formation” value was “blocks the formation of cell spheroids in a concentration dependent manner”.
